One compound from ChEMBL document CHEMBL4613269, “2-((4-Arylpiperazin-1-yl)methyl)benzonitrile Derivatives as Orally Available Inhibitors of Hepatitis C Virus with a Novel Mechanism of Action” (J Med Chem, 2020) can be followed below.

The subject of data set [1] is Hepatitis C virus. As to the kind of experiment: Antiviral activity against HCV GS4.3 infected in human Huh7.5 cells assessed as reduction in viral NS3 protein levels at 0.2 to 5 uM incubated for 72 hrs by Western blot assay. Format: functional, organism-based. The conditions noted are these: Hepacivirus hominis. In general terms: In western blotting, separated proteins are transferred to a membrane and probed.

A short description of data set [2]: Clearance in beagle dog at 15 mg/kg, po measured after 0.08 to 72 hrs post dose by LC-MS/MS analysis. The conditions noted are these: in vivo. The data set is classed as ADME, organism-based, Canis lupus familiaris. In outline:
(§1)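 Single dose to fasted (12 h) animals: oral gavage 15 mg/kg as suspension in 0.5% CMC-Na, or iv 5 mg/kg dissolved in citric acid buffer pH 5.0 with 2.5% DMSO. Jugular vein blood on heparin at 0.08 (iv only) to 72 h. Plasma assayed by LC-MS/MS; parameters from noncompartmental analysis.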

The subject of data set [3] is Hepatitis C virus. Kind of data set: Antiviral activity against HCV expressing NS3 D168V mutant by qRT-PCR analysis based by Reed-Muench method. The data set is classed as functional, organism-based, Hepacivirus hominis. In outline: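 Huh7.5 cells seeded at 3×10^4/cm², infected 24 h later with wild-type or mutant HCV stock while compound or solvent was added at the same time. Intracellular HCV RNA measured by qRT-PCR at 72 h, normalised to GAPDH, 2^-ΔCT method. EC50 by Reed & Muench from eight-step 1:5 serial dilutions, triplicate wells.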
A general note: Real-time PCR tracks product formation cycle by cycle.

The subject of data set [4] is Hepatitis C virus. Kind of data set: Synergistic antiviral activity against HCV infected in human Huh7.5 cells assessed as reduction in HCV core protein level by measuring (q) value at 0.1 uM in presence of 0.1 uM sofosbuvir incubated for 72 hrs by Western blot assay based Webb method relative to control. Format: functional, Hepacivirus hominis. In a few lines: (§2)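 Huh7.5 cells in 6-well plates were infected with HCV in the presence of 0.1 μM test compound combined with simeprevir 0.025 μM, sofosbuvir 0.1 μM or daclatasvir 0.016 nM. Western blot at 72 h gave HCV core protein relative to actin, normalized to control. q calculated by Webb's method (q<1 antagonism, =1 addition, >1 synergy); over 3 independent experiments.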

Data set [5] can be described thus: Half life in beagle dog at 15 mg/kg, po measured after 0.08 to 72 hrs post dose by LC-MS/MS analysis. The data set is classed as ADME, organism-based, Canis lupus familiaris. The conditions noted are these: in vivo. In outline:
as §1

A short description of data set [6]: Cmax in beagle dog at 5 mg/kg, iv measured after 0.08 to 72 hrs post dose by LC-MS/MS analysis. Also noted: dose 5 mg/kg, route intravenous. The data set is classed as ADME, organism-based, Canis lupus familiaris. The conditions noted are these: in vivo. In a few lines: as §1
Data set [7] has as its system Hepatitis C virus. As to the kind of experiment: Antiviral activity against HCV J6/JFH/JC1 infected in human Huh7.5 cells assessed as reduction in viral RNA levels incubated for 72 hrs by qRT-PCR analysis. Format: functional, organism-based. In outline:
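Huh7.5 cells seeded 24 h, then infected with wild-type (or mutant) HCV with compound added at the same time. Incubated 72 h. Intracellular HCV RNA measured by qRT-PCR, 2^-ΔCt method, normalized to GAPDH. Eight-step 1:5 serial dilutions in triplicate; EC50 by Reed & Muench; three independent experiments.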

A short description of data set [8]: Drug level in Sprague-Dawley rat at 5 mg/kg, iv measured after 72 hrs post dose by LC-MS/MS analysis. Format: ADME, organism-based. The conditions noted are these: in vivo, read-out: Drug uptake. In outline:
as §1

The test system of data set [9] is Hepatitis C virus. As to the kind of experiment: Synergistic antiviral activity against HCV infected in human Huh7.5 cells assessed as reduction in HCV core protein level by measuring (q) value at 0.1 uM in presence of 0.016 nM daclatasvir incubated for 72 hrs by Western blot assay based Webb method relative to control. Format: functional, Hepacivirus hominis. In outline: as §2

The nature of data set [10]: AUC (0 to 72 hrs) in Sprague-Dawley rat at 5 mg/kg, iv measured after 0.08 to 72 hrs post dose by LC-MS/MS analysis. The data set is classed as ADME, organism-based. Also noted: time < 72 hr, dose 5 mg/kg, route intravenous. The conditions noted are these: in vivo. In outline:
as §1

The subject of data set [11] is Hepatitis C virus. Kind of data set: Antiviral activity against HCV GS4.3 infected in human Huh7.5 cells assessed as […] at 0.008 to 1 uM pre-incubated with drug for 2 hrs before viral infection and measured after 72 hrs by Western blot assay. The data set is classed as functional, organism-based. The conditions noted are these: Hepacivirus hominis.
The test system of data set [12] is Hepatitis C virus. As to the kind of experiment: Antiviral activity against HCV GS4.3 infected in human Huh7.5 cells assessed as reduction in viral replication at 1 uM simultaneously treated with viral infection for 15 mins to 2 hrs and measured after 72 hrs by In-Cell Western assay. The conditions noted are these: Hepacivirus hominis. The data set is classed as functional, organism-based. In outline:
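Huh7.5 cells infected with HCV while incubated with compound, either for 4 h across a concentration series or at 1.0 µM for varied times down to 15 min. Supernatant then replaced with fresh medium. Intracellular Core protein measured by In-Cell Western at 72 h.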

Data set [13] is described as follows: Cytotoxicity in human Huh7.5 cells assessed as reduction in cell viability incubated for 96 hrs by MTT assay. Format: cell-based. In outline:
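Huh7.5 cells seeded 24 h before compound addition. Viability read by MTT at 96 h. Eight-step 1:5 serial dilutions in triplicate; CC50 by Reed & Muench; three independent experiments.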
(In general: Formazan colour is commonly taken as a measure of viable cells.)

A short description of data set [14]: Selectivity index, ratio of CC50 for cytotoxicity in human Huh7.5 cells assessed as reduction in cell viability incubated for 96 hrs by MTT assay to EC50 for antiviral activity against HCV J6/JFH/JC1 infected in human Huh7.5 cells incubated for 72 hrs by In-Cell Western assay. The conditions noted are these: read-out: Ratio CC50/EC50. Format: toxicity, cell-based. In a few lines:
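HCVcc (MOI=0.1) infected Huh7.5 cells co-treated with eight-step 1:5 serial dilutions, triplicate wells. After 72 h, fixed, permeabilized, and stained for HCV Core and GAPDH with IR-dye secondaries. Core normalized to GAPDH. CC50 came from MTT at 96 h in uninfected Huh7.5 cells. EC50/CC50 were derived by Reed & Muench, mean ± SD of three independent experiments.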

A further data set concerns Influenza A virus. Kind of data set: Antiviral activity against influenza A virus H3N2/95-359 infected in MDCK cells assessed as reduction in virus-induced cytopathic effect incubated for 48 hrs by Reed-Muench method. The data set is classed as functional, organism-based. The conditions noted are these: H3N2/95-359, MDCK.
Data set [15] in a line: Drug level in beagle dog at 5 mg/kg, iv measured after 24 hrs post dose by LC-MS/MS analysis. Format: ADME, organism-based, Canis lupus familiaris. The conditions noted are these: in vivo, read-out: Drug uptake. In outline: as §1
The nature of data set [16]: Toxicity in Kunming mouse assessed as effect on AST level at 250 to 1000 mg/kg dosed via single oral gavage and measured on day 7 post treatment. The conditions noted are these: in vivo. The data set is classed as organism-based. In outline:
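Kunming mice, 4 groups of n = 6 (3 male, 3 female). Fasted from 12 h before to 1 h after dosing. Single oral gavage of 250, 500 or 1000 mg/kg suspended in 0.5% CMC-Na, or vehicle alone. Followed for 7 days: survival, body weight before and at day 7. Day-7 blood taken for AST, ALT, urea nitrogen and creatinine.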

Data set [17] in a line: Selectivity index, ratio of CC50 for cytotoxicity in African green monkey Vero E6 cells to EC50 for Antiviral activity against Zika virus infected in Vero E6 cells. The conditions noted are these: read-out: Ratio CC50/EC50. Format: toxicity, cell-based, Vero C1008.
Data set [18] relates to Hepatitis C virus. As to the kind of experiment: Antiviral activity against HCV J6/JFH/JC1 infected in human Huh7.5 cells incubated for 72 hrs by In-Cell Western assay. Format: functional, organism-based, Hepacivirus hominis. The conditions noted are these: J6/JFH/JC1, Huh7.5, 72 h. In outline:
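Huh7.5 cells infected with HCVcc (MOI 0.1) and treated with compound at the same time for 72 h. Cells fixed with PFA, permeabilized, then stained for HCV Core and GAPDH with IR-dye secondaries. Core signal normalized to GAPDH. Eight-step 1:5 dilutions in triplicate; EC50 by Reed & Muench; mean of three experiments.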

A short description of data set [19]: Drug level in Sprague-Dawley rat at 15 mg/kg, po measured after 24 hrs post dose by LC-MS/MS analysis. The conditions noted are these: in vivo, read-out: Drug uptake. The data set is classed as ADME, organism-based. In a few lines:
as §1

Active and inactive are the calls of the source.

As a reminder, the CL/F is the apparent clearance, not corrected for the fraction that reaches the circulation. A word on the EC50: it is the concentration giving half of the maximal effect. Usually half-life stands for the time needed for the level to fall by half in the phase considered. The Cmax is the maximum level reached in the sampled fluid or tissue. The term AUC(0-t) denotes exposure summed from dosing to a finite time, without extrapolation to infinity. Usually CC50 stands for the concentration at which the toxic effect on the cells reaches its halfway point. Consider `CN(C)CCN(C)c1ccc(C#N)c(CN2CCN(c3ccc(Cl)cc3)CC2)c1`, for which the outcome in the data set with Hepatitis C virus [1] and in the data set on Hepatitis C virus [11] was inactive. The compound also gave a CL/F in [2] of 200 mL/min/kg. For the same compound, the EC50 with Hepatitis C virus [3] is 30 nM; in the data set with Hepatitis C virus [7] (J6/JFH/JC1, Huh7.5, 72 h), 22 nM; with Influenza A virus it was greater than 2470 nM; with Hepatitis C virus [18] it was 83 to 125 nM. For the same compound, the Ratio with Hepatitis C virus [4] was determined as 1.08; in the data set with Hepatitis C virus [9], 1.27. In data set [5], this compound gave a half-life of 12.7 h. This compound also registered a Cmax in data set [6] of 532 ng/mL. In addition, the Activity result was “Dose-dependent effect” in the data set on Hepatitis C virus [7] (Hepacivirus hominis) and “Non-Toxic” in data set [16]. Also, in [8], the concentration at 72 h came to 9.2 ng/mL. The compound also gave an exposure AUC(0-t) at 72 h in [10] of 5420 ng·h/mL. Further, the result in the data set with Hepatitis C virus [12] was Active. The half-maximal cytotoxic concentration (CC50) at 96 h in [13] was 12800 to 14800 nM. In addition, the selectivity ratio in [14] was 111 to 154; in data set [17], 3. The concentration at 24 h stood at 6.16 ng/mL in [15] and 119 ng/mL in data set [19].
